What was measured:
Cytochrome P450 3A4 [1] = biological target: T1, Cytochrome P450 3A4 (Homo sapiens, UniProt P08684); experiment: Drug level assessed as human recombinant CYP3A4-mediated compound formation treated with 4-(1,1,1,2,3,3,3-Heptafluoropropan-2-yl)-N-(6-(2-hydroxyethoxy)-5-(2-methoxyphenoxy)-2,2'-bipyrimidin-4-yl)benzenesulfonamide at 5 uM in presence of NADPH after 30 mins by LC-MS/MS analysis; format: ADME; details: recombinant enzyme, 0.5 h
Outline: (§1)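 Substrate at 5 μM final in 100 mM potassium phosphate, pH 7.4, incubated with human liver microsomes or baculovirus-expressed recombinant CYP3A4, 2D6 or 2C9. Reaction started with 1 mM NADPH and run 0, 15 and 30 min at 37 °C. Stopped with ice-cold acetonitrile containing labetalol internal standard, then centrifuged. Supernatant analysed by LC-MS/MS on a C18 column at 40 °C. Blank was enzyme without substrate.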

[2] = Retention time of the compound; format: physicochemical
[3] = Drug level in human liver microsomes treated with 4-(1,1,1,2,3,3,3-Heptafluoropropan-2-yl)-N-(6-(2-hydroxyethoxy)-5-(2-methoxyphenoxy)-2,2'-bipyrimidin-4-yl)benzenesulfonamide at 5 uM in presence of NADPH after 30 mins by LC-MS/MS analysis; format: ADME; details: 0.5 h; outline: as §1
[4] = Drug level in human liver microsomes treated with 4-(1,1,1,3,3,3-Hexafluoro-2-hydroxypropan-2-yl)-N-(6-(2-hydroxyethoxy)-5-(2-methoxyphenoxy)-2,2'-bipyrimidin-4-yl)benzenesulfonamide at 5 uM in presence of NADPH after 30 mins by LC-MS/MS analysis; format: ADME; details: 0.5 h; outline: as §1
Cytochrome P450 3A4 [5] = biological target: T1, Cytochrome P450 3A4; experiment: Drug level assessed as human recombinant CYP3A4-mediated compound formation treated with 4-(1,1,1,3,3,3-Hexafluoro-2-hydroxypropan-2-yl)-N-(6-(2-hydroxyethoxy)-5-(2-methoxyphenoxy)-2,2'-bipyrimidin-4-yl)benzenesulfonamide at 5 uM in presence of NADPH after 30 mins by LC-MS/MS analysis; format: ADME; details: recombinant enzyme, 0.5 h; outline: as §1
[6] = biological target: T2, Endothelin receptor type B (Homo sapiens) (UniProt P24530); experiment: Antagonist activity at human recombinant ETB expressed in CHOK1 cells assessed as inhibition of endothelin-1-mediated Ca2+ mobilization at 1 nM by fluorimetric method relative to control; format: functional, cell-based; details: CHO-K1
T2 sequence (whole entry): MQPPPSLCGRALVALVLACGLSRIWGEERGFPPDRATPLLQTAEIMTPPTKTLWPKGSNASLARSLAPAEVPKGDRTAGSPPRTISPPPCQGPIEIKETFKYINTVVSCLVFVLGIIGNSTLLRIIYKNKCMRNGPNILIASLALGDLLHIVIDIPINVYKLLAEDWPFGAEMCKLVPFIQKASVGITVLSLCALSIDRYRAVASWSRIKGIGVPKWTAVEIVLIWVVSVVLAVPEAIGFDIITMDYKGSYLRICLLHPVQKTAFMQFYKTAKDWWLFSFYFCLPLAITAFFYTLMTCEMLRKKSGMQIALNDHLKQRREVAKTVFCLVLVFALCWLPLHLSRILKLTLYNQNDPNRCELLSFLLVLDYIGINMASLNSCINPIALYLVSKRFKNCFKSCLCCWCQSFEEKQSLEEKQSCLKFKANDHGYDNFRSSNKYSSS
Outline: (§2)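 ETB functional assay run by Cerep in human recombinant CHO-k1 cells at 22 °C with fluorimetric read-out. Test solutions were 1, 10, 100 and 1000 nM. Agonist response is given as % of the control response to 100 nM endothelin-1. For antagonist mode, inhibition is given as % of the control endothelin-1 agonist response, with BQ-788 as reference antagonist.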

[7] = Metabolic stability in human liver microsomes assessed as parent compound remaining at 5 uM in presence of NADPH after 30 mins by LC-MS/MS analysis; format: ADME; details: read-out: Stability
Outline: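 Pooled human liver microsomes in 100 mM potassium phosphate, pH 7.4, with test compound at 5 μM final. Reaction started with 1 mM NADPH (final) and run at 37 °C in a shaking water bath for 0, 15 and 30 min. Stopped with an equal volume of ice-cold acetonitrile containing 0.6 μM labetalol as internal standard. Protein was spun out and the supernatant analysed by LC-MS/MS. Blank had no compound.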

[8] = biological target: T3, Endothelin-1 receptor (Homo sapiens) (UniProt P25101); experiment: Antagonist activity at ETA receptor in human SKNMC cells assessed as inhibition of endothelin-1-mediated Ca2+ mobilization at 1 nM by fluorimetric method relative to control; format: functional, cell-based; details: SK-N-MC
T3 sequence (whole entry): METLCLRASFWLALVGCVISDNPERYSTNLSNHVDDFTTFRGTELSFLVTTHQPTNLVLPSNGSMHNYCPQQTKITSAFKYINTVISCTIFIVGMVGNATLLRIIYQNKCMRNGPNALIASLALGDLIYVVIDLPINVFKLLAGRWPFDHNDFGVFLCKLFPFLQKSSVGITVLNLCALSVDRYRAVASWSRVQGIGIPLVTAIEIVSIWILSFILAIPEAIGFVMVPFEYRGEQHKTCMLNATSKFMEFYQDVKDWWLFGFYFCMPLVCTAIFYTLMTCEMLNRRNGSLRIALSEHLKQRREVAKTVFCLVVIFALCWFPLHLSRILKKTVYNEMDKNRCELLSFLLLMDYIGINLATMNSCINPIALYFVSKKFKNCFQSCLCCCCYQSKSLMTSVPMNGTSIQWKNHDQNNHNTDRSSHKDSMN
Outline: (§3)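 ETA functional assay run by Cerep in human neuroblastoma SK-N-MC cells at 22 °C with fluorimetric read-out. Test solutions were 1, 10, 100 and 1000 nM. Agonist response is given as % of the control response to 100 nM endothelin-1. For antagonist mode, inhibition is given as % of the control endothelin-1 agonist response, with BQ-123 as reference antagonist.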

Cytochrome P450 3A4 [9] = biological target: T1, Cytochrome P450 3A4; experiment: Drug metabolism assessed as human recombinant CYP3A4-mediated metabolite formation by measuring parent compound remaining at 5 uM in presence of NADPH after 30 mins by LC-MS/MS analysis; format: ADME; details: recombinant enzyme, 0.5 h; outline: as §1
[10] = biological target: T3, Endothelin-1 receptor (Homo sapiens); experiment: Agonist activity at ETA receptor in human SKNMC cells assessed as induction of Ca2+ mobilization at 100 nM by fluorimetric method relative to control; format: functional, cell-based; details: SK-N-MC; outline: as §3
[11] = Drug metabolism in human liver microsomes assessed as formation of 4-(1,1,1,3,3,3-hexafluoro-2-hydroxypropan-2-yl)-N-(6-(2-hydroxyethoxy)-5-(2-hydroxyphenoxy)-2,2'-bipyrimidin-4-yl)benzenesulfonamide at 5 uM in presence of NADPH after 30 mins by LC-MS/MS analysis; format: ADME; details: 0.5 h; outline: as §1
[12] = Drug level in human liver microsomes treated with 4-(1,1,1,3,3,3-Hexafluoro-2-methoxypropan-2-yl)-N-(6-(2-hydroxyethoxy)-5-(2-methoxyphenoxy)-2,2'-bipyrimidin-4-yl)benzenesulfonamide at 5 uM in presence of NADPH after 30 mins by LC-MS/MS analysis; format: ADME; details: 0.5 h; outline: as §1
[13] = biological target: T2, Endothelin receptor type B (Homo sapiens); experiment: Antagonist activity at human recombinant ETB expressed in CHOK1 cells assessed as inhibition of endothelin-1-mediated Ca2+ mobilization at 10 nM by fluorimetric method relative to control; format: functional, cell-based; details: CHO-K1; outline: as §2
Cytochrome P450 2C9 = Cytochrome P450 2C9 (Homo sapiens, UniProt P11712); experiment: Drug metabolism assessed as human recombinant CYP2C9-mediated metabolite formation by measuring parent compound remaining at 5 uM in presence of NADPH after 30 mins by LC-MS/MS analysis; format: ADME; details: recombinant enzyme, 0.5 h; outline: as §1
[14] = biological target: T2, Endothelin receptor type B (Homo sapiens); experiment: Agonist activity at human recombinant ETB receptor expressed in CHOK1 cells assessed as induction of Ca2+ mobilization at 100 nM by fluorimetric method relative to control; format: functional, cell-based; details: CHO-K1; outline: as §2
Cytochrome P450 3A4 [15] = biological target: T1, Cytochrome P450 3A4; experiment: Drug metabolism assessed as human recombinant CYP3A4-mediated formation of 4-(1,1,1,3,3,3-hexafluoro-2-hydroxypropan-2-yl)-N-(6-(2-hydroxyethoxy)-5-(2-hydroxyphenoxy)-2,2'-bipyrimidin-4-yl)benzenesulfonamide at 5 uM in presence of NADPH after 30 mins by LC-MS/MS analysis; format: ADME; details: recombinant enzyme, 0.5 h; outline: as §1
Cytochrome P450 3A4 [16] = biological target: T1, Cytochrome P450 3A4; experiment: Drug level assessed as human recombinant CYP3A4-mediated compound formation treated with 4-(1,1,1,3,3,3-Hexafluoro-2-methoxypropan-2-yl)-N-(6-(2-hydroxyethoxy)-5-(2-methoxyphenoxy)-2,2'-bipyrimidin-4-yl)benzenesulfonamide at 5 uM in presence of NADPH after 30 mins by LC-MS/MS analysis; format: ADME; details: recombinant enzyme, 0.5 h; outline: as §1
[17] = biological target: T2, Endothelin receptor type B (Homo sapiens); experiment: Agonist activity at human recombinant ETB receptor expressed in CHOK1 cells assessed as induction of Ca2+ mobilization at 1 nM by fluorimetric method relative to control; format: functional, cell-based; details: CHO-K1; outline: as §2
[18] = biological target: T3, Endothelin-1 receptor (Homo sapiens); experiment: Antagonist activity at ETA receptor in human SKNMC cells assessed as inhibition of endothelin-1-mediated Ca2+ mobilization at 10 nM by fluorimetric method relative to control; format: functional, cell-based; details: SK-N-MC; outline: as §3
[19] = biological target: T3, Endothelin-1 receptor (Homo sapiens); experiment: Agonist activity at ETA receptor in human SKNMC cells assessed as induction of Ca2+ mobilization at 10 nM by fluorimetric method relative to control; format: functional, cell-based; details: SK-N-MC; outline: as §3
[20] = biological target: T2, Endothelin receptor type B (Homo sapiens); experiment: Agonist activity at human recombinant ETB receptor expressed in CHOK1 cells assessed as induction of Ca2+ mobilization at 10 nM by fluorimetric method relative to control; format: functional, cell-based; details: CHO-K1; outline: as §2
[21] = biological target: T3, Endothelin-1 receptor (Homo sapiens); experiment: Agonist activity at ETA receptor in human SKNMC cells assessed as induction of Ca2+ mobilization at 1 nM by fluorimetric method relative to control; format: functional, cell-based; details: SK-N-MC; outline: as §3
[22] = biological target: T2, Endothelin receptor type B (Homo sapiens); experiment: Antagonist activity at human recombinant ETB expressed in CHOK1 cells assessed as inhibition of endothelin-1-mediated Ca2+ mobilization at 100 nM by fluorimetric method relative to control; format: functional, cell-based; details: CHO-K1; outline: as §2
[23] = Cytotoxicity against CHOK1 cells assessed as decrease in cell viability after 24 hrs by MTT assay; format: toxicity, cell-based, Cricetulus griseus; details: Chinese hamster, CHO-K1 cells
Outline: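 CHO-k1 cells grown in phenol-red-free DMEM/F-12 with 10% FBS, seeded at 20,000 cells/well and allowed to attach overnight. Exposure was 24 h to 0.1–200 μM, with DMSO as vehicle control. MTT at 1 mg/mL for 3 h at 37 °C, formazan dissolved in DMSO, absorbance read at 570 nm. Data given as % OD of vehicle control; IC50 taken from dose–response curve fits.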

Cytochrome P450 2D6 = Cytochrome P450 2D6 (Homo sapiens, UniProt P10635); experiment: Drug metabolism assessed as human recombinant CYP2D6-mediated metabolite formation by measuring parent compound remaining at 5 uM in presence of NADPH after 30 mins by LC-MS/MS analysis; format: ADME; details: recombinant enzyme, 0.5 h; outline: as §1
[24] = biological target: T3, Endothelin-1 receptor (Homo sapiens); experiment: Antagonist activity at ETA receptor in human SKNMC cells assessed as inhibition of endothelin-1-mediated Ca2+ mobilization at 100 nM by fluorimetric method relative to control; format: functional, cell-based; details: SK-N-MC; outline: as §3

T1 sequence (P08684 whole entry): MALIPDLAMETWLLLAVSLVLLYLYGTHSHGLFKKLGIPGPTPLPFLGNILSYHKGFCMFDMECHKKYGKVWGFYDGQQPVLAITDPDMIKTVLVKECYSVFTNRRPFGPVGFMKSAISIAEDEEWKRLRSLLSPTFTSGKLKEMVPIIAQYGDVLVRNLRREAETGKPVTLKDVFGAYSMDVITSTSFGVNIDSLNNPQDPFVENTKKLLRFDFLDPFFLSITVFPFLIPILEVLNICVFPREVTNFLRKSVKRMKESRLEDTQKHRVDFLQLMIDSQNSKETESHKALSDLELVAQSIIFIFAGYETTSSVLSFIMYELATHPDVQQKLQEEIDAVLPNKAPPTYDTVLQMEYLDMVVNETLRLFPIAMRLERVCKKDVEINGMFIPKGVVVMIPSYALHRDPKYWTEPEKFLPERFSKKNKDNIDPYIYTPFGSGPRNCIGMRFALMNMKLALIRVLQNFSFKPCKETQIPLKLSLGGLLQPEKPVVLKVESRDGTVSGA
Cytochrome P450 2D6, sequence (P10635 whole entry): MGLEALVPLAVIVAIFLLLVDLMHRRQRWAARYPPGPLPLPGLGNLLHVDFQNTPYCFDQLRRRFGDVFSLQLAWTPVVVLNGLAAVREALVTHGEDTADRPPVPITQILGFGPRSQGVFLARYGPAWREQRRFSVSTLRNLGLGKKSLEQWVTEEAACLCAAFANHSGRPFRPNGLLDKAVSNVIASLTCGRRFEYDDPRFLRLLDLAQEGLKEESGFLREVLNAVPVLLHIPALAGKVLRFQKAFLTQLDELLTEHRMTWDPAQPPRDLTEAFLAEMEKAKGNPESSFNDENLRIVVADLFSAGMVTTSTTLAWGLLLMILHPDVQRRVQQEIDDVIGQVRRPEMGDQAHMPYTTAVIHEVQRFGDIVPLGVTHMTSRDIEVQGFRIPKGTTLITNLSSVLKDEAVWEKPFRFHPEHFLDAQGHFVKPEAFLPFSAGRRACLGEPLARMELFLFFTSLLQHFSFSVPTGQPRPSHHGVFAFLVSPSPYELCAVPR
Cytochrome P450 2C9, sequence (P11712 whole entry): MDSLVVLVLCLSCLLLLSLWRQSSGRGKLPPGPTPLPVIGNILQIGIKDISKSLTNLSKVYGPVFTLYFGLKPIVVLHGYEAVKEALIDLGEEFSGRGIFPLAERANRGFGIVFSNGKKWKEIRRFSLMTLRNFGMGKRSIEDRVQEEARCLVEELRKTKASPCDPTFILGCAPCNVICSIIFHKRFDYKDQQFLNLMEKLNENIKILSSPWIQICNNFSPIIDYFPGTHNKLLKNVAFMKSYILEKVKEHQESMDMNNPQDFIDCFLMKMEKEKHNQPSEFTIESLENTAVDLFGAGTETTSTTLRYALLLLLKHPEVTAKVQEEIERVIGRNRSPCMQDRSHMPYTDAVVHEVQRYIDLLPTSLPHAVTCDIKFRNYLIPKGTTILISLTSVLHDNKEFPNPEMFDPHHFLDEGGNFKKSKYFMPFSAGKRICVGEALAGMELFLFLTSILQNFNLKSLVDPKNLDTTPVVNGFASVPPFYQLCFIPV

## O=S(=O)(Nc1nc(-c2ncccn2)nc(OCCO)c1Oc1ccccc1O)c1ccc(C(F)(C(F)(F)F)C(F)(F)F)cc1
Cytochrome P450 3A4 [1]
  Drug metabolism: Metabolite_Detected
[2]
  Retention_time: 5.27 min
[3]
  Drug metabolism: Metabolite_Detected

## O=S(=O)(Nc1nc(-c2ncccn2)nc(OCCO)c1Oc1ccccc1O)c1ccc(C(O)(C(F)(F)F)C(F)(F)F)cc1
[4]
  Drug metabolism: Metabolite_Detected
Cytochrome P450 3A4 [5]
  Drug metabolism: Metabolite_Detected
[2]
  Retention_time: 4.39 min

## COc1ccccc1Oc1c(NS(=O)(=O)c2ccc(C(O)(C(F)(F)F)C(F)(F)F)cc2)nc(-c2ncccn2)nc1OCCO
[6]
  inhibition: 12%
[7]
  remaining at 0.5 h, 5 µM: 90.1%
[8]
  inhibition: -9%
Cytochrome P450 3A4 [9]
  Stability: 72.8%
[2]
  Retention_time: 4.72 min
[10]
  Activity: 0%
[11]
  Drug metabolism: Metabolite_Detected
[12]
  Drug metabolism: Metabolite_Detected
[13]
  inhibition: 11%
Cytochrome P450 2C9
  Stability: 100%
[14]
  Activity: -1%
Cytochrome P450 3A4 [15]
  Drug metabolism: Metabolite_Detected
Cytochrome P450 3A4 [16]
  Drug metabolism: Metabolite_Detected
[17]
  Activity: -1%
[18]
  inhibition: -5%
[19]
  Activity: 0%
[20]
  Activity: -1%
[21]
  Activity: 0%
[22]
  inhibition: 14%
[23]
  IC50 at 24 h: > 200 µM
Cytochrome P450 2D6
  Stability: > 99%
[24]
  inhibition: -7%

## CCOc1nc(-c2ncccn2)nc(NS(=O)(=O)c2ccc(C(C)(C)C)cc2)c1Oc1ccccc1O
[2]
  Retention_time: 5.52 min
